Series [1] relates to Staphylococcus aureus. Briefly: Antimicrobial activity against methicillin-sensitive Staphylococcus aureus by broth microdilution/CLSI method. Type of series: functional. As to conditions: Staphylococcus aureus; read-out: MIC. (In general: In broth dilution the organism is exposed to a series of concentrations in liquid medium.)
Series [2] can be described thus: Percentage unbound in human plasma. In kind it is ADME, cell-free.
In series [3] the test system is Escherichia coli. Nature of the series: Antimicrobial activity against wild-type Escherichia coli Eco523 by broth microdilution/CLSI method. In kind it is functional. To be noted: Escherichia coli, Eco523; read-out: MIC.
For series [4], the system named is Staphylococcus aureus. Nature of the series: Antimicrobial activity against methicillin, quinolone-resistant Staphylococcus aureus by broth microdilution/CLSI method. In kind it is functional. To be noted: Staphylococcus aureus; read-out: MIC.
Series [5] can be described thus: Clearance in rat at 10 mg/kg, iv. On the set-up: dose 10 mg/kg, route intravenous. In kind it is ADME, organism-based. As to conditions: in vivo.
Series [6] relates to Escherichia coli. Briefly: Antimicrobial activity against Escherichia coli tolC- by broth microdilution/CLSI method. Type of series: functional. To be noted: Escherichia coli; read-out: MIC.
The test system of the next series is Moraxella catarrhalis. Nature of the series: Antimicrobial activity against Moraxella catarrhalis by broth microdilution/CLSI method. Type of series: functional. As to conditions: Moraxella catarrhalis; read-out: MIC.
A short description of series [7]: Ratio of MIC for methicillin, quinolone-resistant Staphylococcus aureus to fraction unbound in human plasma. In kind it is ADME.
In a further series the test system is Streptococcus pneumoniae. Nature of the series: Antibacterial activity against Streptococcus pneumoniae by broth microdilution/CLSI method. Type of series: functional. As to conditions: Streptococcus pneumoniae; read-out: MIC.
A short description of series [8]: Octanol-phosphate buffer distribution coefficient, log D of the compound at pH 7.4 by shake flask method. Type of series: physicochemical.
The target in another series is DNA gyrase subunit B (Staphylococcus aureus, UniProt P0A0K8). Briefly: Inhibition of ATPase activity of Staphylococcus aureus GyrB. In short, it runs like this: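 IC50 was determined against S. aureus GyrB in the routine screening assay. The enzyme concentration limits resolution below 10 nM.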
Sequence of DNA gyrase subunit B (P0A0K8 whole entry): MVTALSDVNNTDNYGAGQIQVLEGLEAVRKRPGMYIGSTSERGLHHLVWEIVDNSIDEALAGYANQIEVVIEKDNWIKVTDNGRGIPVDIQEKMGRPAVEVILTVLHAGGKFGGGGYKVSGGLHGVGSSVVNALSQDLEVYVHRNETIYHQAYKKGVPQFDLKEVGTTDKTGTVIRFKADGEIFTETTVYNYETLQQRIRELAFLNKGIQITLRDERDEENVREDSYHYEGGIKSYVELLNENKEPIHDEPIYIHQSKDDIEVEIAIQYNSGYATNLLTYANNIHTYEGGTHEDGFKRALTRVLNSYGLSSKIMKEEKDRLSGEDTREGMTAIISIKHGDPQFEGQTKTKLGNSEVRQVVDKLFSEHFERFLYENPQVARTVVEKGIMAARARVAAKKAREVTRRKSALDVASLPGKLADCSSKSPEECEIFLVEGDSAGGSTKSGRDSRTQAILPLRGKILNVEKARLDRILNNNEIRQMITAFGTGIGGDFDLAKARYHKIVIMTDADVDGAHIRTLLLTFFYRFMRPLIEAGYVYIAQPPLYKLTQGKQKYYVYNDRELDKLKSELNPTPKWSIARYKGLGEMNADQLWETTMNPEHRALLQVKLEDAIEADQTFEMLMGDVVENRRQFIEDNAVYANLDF
The test system of a further series is Streptococcus pyogenes. Nature of the series: Antimicrobial activity against Streptococcus pyogenes by broth microdilution/CLSI method. Type of series: functional.
The nature of series [9]: Solubility of the compound. In kind it is physicochemical.
For the next series, the system named is Haemophilus influenzae. Nature of the series: Antimicrobial activity against Haemophilus influenzae by broth microdilution/CLSI method. Type of series: functional. As to conditions: Haemophilus influenzae; read-out: MIC.

Converted amounts (≈) assume the structure as drawn.

As a reminder, the fraction unbound is the share of the substance not bound to proteins or other matrix. Broadly, the clearance is the rate of elimination divided by the concentration. Read a high clearance as a high capacity for elimination. By logD is commonly meant lipophilicity at a set pH, counting ionised and neutral species. A higher logD goes with higher lipophilicity. What is called IC50 is the concentration at which inhibition is half-maximal. The term solubility denotes the concentration that dissolves in the medium under given conditions. As for `CO[C@H]1CN(c2nc(CN3CCOCC3)c(C(=O)O)s2)CC[C@H]1NC(=O)c1[nH]c(C)c(Cl)c1Cl` (racemic), the MIC with Staphylococcus aureus [1] is 2 µg/mL (≈ 3.76 µM); in the series with Escherichia coli [3], 0.13 µg/mL (≈ 0.244 µM); with Staphylococcus aureus [4], 2 µg/mL (≈ 3.76 µM); in the series on Escherichia coli [6] it was over 8 µg/mL; with Moraxella catarrhalis it was 1 µg/mL (≈ 1.88 µM); in the series with Streptococcus pneumoniae it was 0.25 µg/mL (≈ 0.47 µM). In addition, the figures for the MIC in the series on Streptococcus pyogenes and in the series on Haemophilus influenzae were 0.25 µg/mL (≈ 0.47 µM) and 4 µg/mL (≈ 7.51 µM), respectively. The same compound showed an unbound share (fraction unbound) in series [2] of 0.057. The compound further displayed a clearance in [5] of 0.25 mL/min/kg. Besides, the Ratio in [7] stood at 35. The log distribution coefficient (logD) in series [8] amounted to 1.4. In addition, on DNA gyrase subunit B, the IC50 is under 0.01 µM. In series [9], this compound displayed a solubility of over 1000 µM.
For `CO[C@H]1CN(c2nc(C(=O)NCC3(C)OCCO3)c(C(=O)O)s2)CC[C@H]1NC(=O)c1[nH]c(C)c(Cl)c1Cl`, the MIC in the series with Staphylococcus aureus [1] is 0.063 µg/mL (≈ 0.109 µM); with Escherichia coli [3], 11 µg/mL (≈ 19.1 µM); in the series with Staphylococcus aureus [4], 0.084 µg/mL (≈ 0.146 µM); in the series on Escherichia coli [6], 0.5 µg/mL (≈ 0.867 µM); in the series with Moraxella catarrhalis, 0.016 µg/mL (≈ 0.0278 µM); in the series on Streptococcus pneumoniae it was 0.016 µg/mL (≈ 0.0278 µM). The MIC is 0.016 µg/mL (≈ 0.0278 µM) in the series with Streptococcus pyogenes and 0.11 µg/mL (≈ 0.191 µM) in the series with Haemophilus influenzae. In series [2], the free fraction (fraction unbound) was found to be 0.032. The compound also displayed a clearance in series [5] of 34 mL/min/kg. For the same compound, the Ratio in series [7] was 2.6. In addition, in series [8], the logD worked out at 1. Moreover, the half-inhibitory concentration (IC50) on DNA gyrase subunit B was under 0.01 µM. The same compound had a solubility in series [9] of 620 µM (≈ 357 µg/mL).
Take `COc1ccnc(-c2nc(N3CC[C@@H](NC(=O)c4[nH]c(C)c(Cl)c4Cl)[C@@H](OC)C3)sc2C(=O)O)n1`: the MIC was under 0.06 µg/mL in the series on Staphylococcus aureus [1]; 16 µg/mL (≈ 29.6 µM) in the series with Escherichia coli [3]; under 0.06 µg/mL in the series on Moraxella catarrhalis; under 0.06 µg/mL with Streptococcus pneumoniae; under 0.06 µg/mL against Streptococcus pyogenes; 0.25 µg/mL (≈ 0.462 µM) in the series on Haemophilus influenzae. In series [2], this compound gave an unbound share (fraction unbound) of 0.036. For the same compound, the clearance in [5] came out at 6.3 mL/min/kg. Further, the Ratio in series [7] is recorded as 1.75. For the same compound, the IC50 against DNA gyrase subunit B was under 0.01 µM.
On to `COc1cc(OC)nc(-c2nc(N3CC[C@@H](NC(=O)c4[nH]c(C)c(Cl)c4Cl)[C@@H](OC)C3)sc2C(=O)O)n1`, for which the MIC was determined as 0.025 µg/mL (≈ 0.0437 µM) with Staphylococcus aureus [1]; 32 µg/mL (≈ 56 µM) in the series on Escherichia coli [3]; 0.05 µg/mL (≈ 0.0875 µM) in the series on Staphylococcus aureus [4]; 1 µg/mL (≈ 1.75 µM) with Escherichia coli [6]; 0.016 µg/mL (≈ 0.028 µM) in the series on Moraxella catarrhalis; 0.016 µg/mL (≈ 0.028 µM) in the series on Streptococcus pneumoniae. The values for the MIC against Streptococcus pyogenes and in the series with Haemophilus influenzae were 0.016 µg/mL (≈ 0.028 µM) and 0.25 µg/mL (≈ 0.437 µM), respectively. Further, the fraction unbound in [2] amounted to 0.036. The clearance in series [5] turned out to be 6.3 mL/min/kg. The Ratio in series [7] is on record as 1.4. The compound further displayed a pH-dependent lipophilicity (logD) in series [8] of 1.7. This compound had an IC50 on DNA gyrase subunit B of under 0.01 µM.
`CO[C@H]1CN(c2nc(C(F)F)c(C(=O)O)s2)CC[C@H]1NC(=O)c1[nH]c(C)c(Cl)c1Cl`: the MIC in the series with Staphylococcus aureus [1] is 2 µg/mL (≈ 4.14 µM); in the series on Escherichia coli [3], over 8 µg/mL; in the series on Staphylococcus aureus [4], 2 µg/mL (≈ 4.14 µM); in the series with Escherichia coli [6], 0.5 µg/mL (≈ 1.03 µM); in the series on Moraxella catarrhalis it was 0.063 µg/mL (≈ 0.13 µM); in the series on Streptococcus pneumoniae, 0.063 µg/mL (≈ 0.13 µM). Moreover, the MIC against Streptococcus pyogenes is 0.13 µg/mL (≈ 0.269 µM); with Haemophilus influenzae it was 1 µg/mL (≈ 2.07 µM). In series [5], this compound showed a clearance of 70 mL/min/kg. Also, the pH-dependent lipophilicity (logD) in [8] is 0.52. The IC50 against DNA gyrase subunit B is under 0.01 µM. This compound gave a solubility in series [9] of 690 µM (≈ 333 µg/mL).
Turning to `CO[C@H]1CN(c2nc3cccc(C(=O)O)c3s2)CC[C@H]1NC(=O)c1[nH]c(C)c(Cl)c1Cl`, the MIC in the series with Staphylococcus aureus [1] was 0.031 µg/mL (≈ 0.0641 µM); in the series with Escherichia coli [3], 8 µg/mL (≈ 16.6 µM); in the series on Staphylococcus aureus [4], 0.031 µg/mL (≈ 0.0641 µM); in the series with Escherichia coli [6] it was 0.25 µg/mL (≈ 0.517 µM); with Moraxella catarrhalis, under 0.001 µg/mL; in the series on Streptococcus pneumoniae it was 0.032 µg/mL (≈ 0.0662 µM). The MIC in the series with Haemophilus influenzae is 0.031 µg/mL (≈ 0.0641 µM). The compound further came in with a fraction unbound in [2] of under 0.01. This compound also gave a clearance in [5] of 60 mL/min/kg. In addition, the Ratio in series [7] is reported as over 31. This compound had a logD in series [8] of 1.7. The compound also yielded a half-maximal inhibitory concentration (IC50) against DNA gyrase subunit B of under 0.01 µM. This compound registered a solubility in [9] of under 1 µM.
`CO[C@H]1CN(c2nc(C(=O)NC[C@H](C)OC)c(C(=O)O)s2)CC[C@H]1NC(=O)c1[nH]c(C)c(Cl)c1Cl`: the MIC with Staphylococcus aureus [1] is 0.031 µg/mL (≈ 0.0565 µM); with Escherichia coli [3], over 8 µg/mL; in the series with Staphylococcus aureus [4], 0.031 µg/mL (≈ 0.0565 µM); with Escherichia coli [6] it was 0.5 µg/mL (≈ 0.912 µM); in the series on Moraxella catarrhalis it was under 0.008 µg/mL; in the series on Streptococcus pneumoniae, 0.016 µg/mL (≈ 0.0292 µM). For the same compound, the values for the MIC in the series on Streptococcus pyogenes and in the series on Haemophilus influenzae were under 0.008 µg/mL and 0.13 µg/mL (≈ 0.237 µM), respectively. This compound had a free fraction (fraction unbound) in [2] of 0.027. The compound further registered a clearance in [5] of 13 mL/min/kg. For the same compound, the Ratio in series [7] is listed as 1.1. In addition, the IC50 at DNA gyrase subunit B was under 0.01 µM.

Values taken from ChEMBL document CHEMBL3352173, “Optimization of pyrrolamide topoisomerase II inhibitors toward identification of an antibacterial clinical candidate (AZD5099)” (J Med Chem, 2014).
